The target in assay [1] is T1, IgG receptor FcRn large subunit p51 (Homo sapiens, UniProt P55899). Kind of assay: Inhibition of human IgG binding to soluble human FcRn by ELISA. A digest of the protocol: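 Biotinylated soluble human FcRn immobilized on neutravidin plates, incubated with hIgG (3 nM, constant) and peptide at varying concentrations for 2 h at 37 °C. After washing, bound hIgG detected with peroxidase-conjugated hIgG-specific Fab fragments.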

The target of assay [2] is T1, IgG receptor FcRn large subunit p51. Nature of the assay: Binding affinity to human FcRn at pH 6 by surface plasmon resonance assay. Put shortly:
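Soluble human FcRn coupled to the dextran surface of a CM5 chip; peptide dilutions flowed over the chip. The equilibrium response at each dilution was plotted against concentration and fitted to a steady-state affinity model to give Kd.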

Square brackets hold non-standard residues; d marks the D form. Peptide text beside a SMILES is read from it. Dab = NCC[C@H](N)C(=O)O; βAla = NCCC(=O)O

T1 sequence (P55899 whole entry, the tested form may be a part): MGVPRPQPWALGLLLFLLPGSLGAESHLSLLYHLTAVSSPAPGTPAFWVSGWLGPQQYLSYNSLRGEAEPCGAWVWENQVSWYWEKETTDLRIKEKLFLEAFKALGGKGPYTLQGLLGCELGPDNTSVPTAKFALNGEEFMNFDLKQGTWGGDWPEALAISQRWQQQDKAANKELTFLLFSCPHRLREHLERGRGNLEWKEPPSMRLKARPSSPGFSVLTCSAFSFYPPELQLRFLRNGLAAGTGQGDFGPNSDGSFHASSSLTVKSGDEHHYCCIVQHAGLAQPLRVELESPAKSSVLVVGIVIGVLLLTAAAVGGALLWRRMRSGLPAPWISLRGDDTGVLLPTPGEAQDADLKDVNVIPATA

Compound `CC(C)C[C@H](NC(=O)CNC(=O)[C@@H](Cc1ccccc1)NC(=O)[C@H](Cc1ccccc1)NC(=O)[C@H](Cc1cnc[nH]1)NC(=O)CNC(=O)[C@@H](NC(=O)[C@@H](NC(=O)[C@H](Cc1ccccc1)NC(=O)[C@H](CCCNC(=N)N)NC(=O)[C@@H](N)CCC(N)=O)C(C)(C)S)[C@@H](C)O)C(=O)N[C@@H](Cc1ccc(O)cc1)C(=O)N1CCC[C@H]1C(=O)N[C@@H](CS)C(=O)N[C@@H](CC(N)=O)C(=O)NCC(=O)N1CCC[C@H]1C(=O)O` showed a half-inhibitory concentration (IC50) in assay [1] of 2.8 µM. For the same compound, in assay [2], binding was characterised by a dissociation constant (Kd) of 0.51 µM.

Compound `CC(C)C[C@H](NC(=O)CN1CCC[C@@H](NC(=O)[C@H](Cc2ccccc2)NC(=O)[C@H](Cc2cnc[nH]2)NC(=O)CNC(=O)[C@@H](NC(=O)[C@@H](NC(=O)[C@H](Cc2ccccc2)NC(=O)[C@@H](N)CCCNC(=N)N)C(C)(C)S)[C@@H](C)O)C1=O)C(=O)N[C@@H](Cc1ccc(O)cc1)C(=O)N1CCC[C@H]1C(=O)N[C@@H](CS)C(=O)O` registered a half-inhibitory concentration (IC50) in assay [1] of 0.66 µM. This compound yielded a Kd in assay [2] of 0.16 µM.

In turn, `CC(C)C[C@H](NC(=O)CNC(=O)CNC(=O)[C@H](Cc1ccccc1)NC(=O)[C@H](Cc1cnc[nH]1)NC(=O)CNC(=O)[C@@H](NC(=O)[C@@H](NC(=O)[C@H](Cc1ccccc1)NC(=O)[C@H](CCCNC(=N)N)NC(=O)[C@@H](N)CCC(N)=O)C(C)(C)S)[C@@H](C)O)C(=O)N[C@@H](Cc1ccc(O)cc1[N+](=O)[O-])C(=O)N1CCC[C@H]1C(=O)N[C@@H](CS)C(=O)N[C@@H](CC(N)=O)C(=O)NCC(=O)N1CCC[C@H]1C(=O)O` came in with an IC50 in assay [1] of more than 125 µM. The same compound came in with a dissociation constant Kd in assay [2] of 290 µM.

For `CC(C)C[C@H](NC(=O)CNC(=O)CNC(=O)[C@H](Cc1ccccc1)NC(=O)[C@H](Cc1cnc[nH]1)NC(=O)CCNC(=O)[C@@H](NC(=O)[C@H](CS)NC(=O)[C@H](Cc1ccccc1)NC(=O)[C@H](CCCNC(=N)N)NC(=O)[C@@H](N)CCC(N)=O)[C@@H](C)O)C(=O)N[C@@H](Cc1ccc(O)cc1)C(=O)N1CCC[C@H]1C(=O)N[C@@H](CS)C(=O)N[C@@H](CC(N)=O)C(=O)NCC(=O)N1CCC[C@H]1C(=O)O` (H-QRFCT[βAla]HFGGLYPCNGP-OH), in assay [1], the 50% inhibitory concentration (IC50) was more than 125 µM. For the same compound, the Kd in assay [2] was more than 250 µM.

`CC(C)C[C@H](NC(=O)CNC(=O)CNC(=O)[C@H](Cc1ccccc1)NC(=O)[C@H](Cc1cnc[nH]1)NC(=O)CNC(=O)[C@@H](NC(=O)[C@@H](NC(=O)[C@H](Cc1ccccc1)NC(=O)[C@H](CCCNC(=N)N)NC(=O)[C@@H](N)CCC(N)=O)C(C)(C)S)[C@@H](C)O)C(=O)N[C@@H](Cc1cccnc1)C(=O)N1CCC[C@H]1C(=O)N[C@@H](CS)C(=O)N[C@@H](CC(N)=O)C(=O)NCC(=O)N1CCC[C@H]1C(=O)O`: in assay [1], the IC50 was found to be 92 µM. Also, the Kd in assay [2] stood at 34 µM.

`CC(C)C[C@H](NC(=O)CNC(=O)CNC(=O)[C@@H](NC(=O)[C@H](Cc1cnc[nH]1)NC(=O)CNC(=O)[C@@H](NC(=O)[C@@H](NC(=O)[C@H](Cc1ccccc1)NC(=O)[C@H](CCCN=C(N)N)NC(=O)[C@@H](N)CCC(N)=O)C(C)(C)S)[C@@H](C)O)C(c1ccccc1)c1ccccc1)C(=O)N[C@@H](Cc1ccc(O)cc1)C(=O)N1CCC[C@H]1C(=O)N[C@@H](CS)C(=O)O` gave a 50% inhibitory concentration (IC50) in assay [1] of 32 µM. In assay [2], the dissociation constant (Kd) is 230 µM.

In assay [1], `CC(C)C[C@H](NC(=O)CNC(=O)CNC(=O)[C@H](Cc1ccccc1)NC(=O)[C@H](Cc1cnc[nH]1)NC(=O)CNC(=O)[C@@H](NC(=O)[C@H](CS)NC(=O)[C@H](Cc1ccccc1)NC(=O)[C@H](C)NC(=O)[C@@H](N)CCC(N)=O)[C@@H](C)O)C(=O)N[C@@H](Cc1ccc(O)cc1)C(=O)N1CCC[C@H]1C(=O)N[C@@H](CS)C(=O)N[C@@H](CC(N)=O)C(=O)NCC(=O)N1CCC[C@H]1C(=O)O` showed an IC50 of 23 µM. In addition, the affinity in assay [2], expressed as Kd, was 7.7 µM.

For the compound `CC(C)C[C@H](NC(=O)CNC(=O)CNC(=O)[C@H](Cc1ccccc1)NC(=O)[C@H](Cc1cnc[nH]1)NC(=O)CNC(=O)[C@@H](NC(=O)[C@@H](NC(=O)[C@H](Cc1ccccc1)NC(=O)[C@H](CCCN=C(N)N)NC(=O)[C@@H](N)CCC(N)=O)C(C)(C)S)[C@@H](C)O)C(=O)N[C@@H](Cc1ccc(O)cc1)C(=O)N1CCC[C@H]1C(=O)N[C@H](C(=O)N[C@@H](CC(N)=O)C(=O)NCC(=O)N1CCC[C@H]1C(=O)O)C(C)(C)S`, the IC50 in assay [1] was 2 µM. The compound also returned a Kd in assay [2] of 0.37 µM.

In assay [1], `CC(C)C[C@H](NC(=O)CNC(=O)CNC(=O)[C@H](Cc1ccccc1)NC(=O)[C@H](Cc1cnc[nH]1)NC(=O)CNC(=O)[C@@H](NC(=O)[C@H](CCN)NC(=O)[C@H](Cc1ccccc1)NC(=O)[C@H](CCCN=C(N)N)NC(=O)[C@@H](N)CCC(N)=O)[C@@H](C)O)C(=O)N[C@@H](Cc1ccc(O)cc1)C(=O)N1CCC[C@H]1C(=O)N[C@@H](CCC(=O)O)C(=O)N[C@@H](CC(N)=O)C(=O)NCC(=O)N1CCC[C@H]1C(=O)O` (H-QRF[Dab]TGHFGGLYPENGP-OH) returned an IC50 of 81 µM. The dissociation constant (Kd) in assay [2] worked out at 4.8 µM.

In assay [1], `CC(C)C[C@H](NC(=O)CNC(=O)CNC(=O)[C@H](Cc1ccccc1)NC(=O)[C@H](Cc1cnc[nH]1)NC(=O)CNC(=O)[C@@H](NC(=O)[C@H](CS)NC(=O)[C@H](Cc1ccccc1)NC(=O)[C@H](CCCNC(=N)N)NC(=O)[C@@H](N)CCC(N)=O)[C@@H](C)O)C(=O)N[C@@H](Cc1ccccc1)C(=O)N1CCC[C@H]1C(=O)N[C@@H](CS)C(=O)N[C@@H](CC(N)=O)C(=O)NCC(=O)N1CCC[C@H]1C(=O)O` returned an IC50 of more than 125 µM. The same compound yielded a Kd in assay [2] of 230 µM.

In assay [1], `CC(C)C[C@H](NC(=O)CNC(=O)CNC(=O)[C@H](Cc1ccccc1)NC(=O)[C@H](Cc1cnc[nH]1)NC(=O)CNC(=O)[C@@H](NC(=O)[C@H](CCC(=O)O)NC(=O)[C@H](Cc1ccccc1)NC(=O)[C@H](CCCN=C(N)N)NC(=O)[C@@H](N)CCC(N)=O)[C@@H](C)O)C(=O)N[C@@H](Cc1ccc(O)cc1)C(=O)N1CCC[C@H]1C(=O)N[C@@H](CCCN)C(=O)N[C@@H](CC(N)=O)C(=O)NCC(=O)N1CCC[C@H]1C(=O)O` came in with a 50% inhibitory concentration (IC50) of 80 µM. In assay [2], this compound came in with a Kd of 15 µM.

In assay [1], `CC(C)C[C@H](NC(=O)CNC(=O)CNC(=O)[C@H](Cc1ccccc1)NC(=O)[C@H](Cc1cnc[nH]1)NC(=O)CNC(=O)[C@@H](NC(=O)[C@H](CCC(=O)O)NC(=O)[C@H](Cc1ccccc1)NC(=O)[C@H](CCCNC(=N)N)NC(=O)[C@@H](N)CCC(N)=O)[C@@H](C)O)C(=O)N[C@@H](Cc1ccc(O)cc1)C(=O)N1CCC[C@H]1C(=O)N[C@@H](CCCCN)C(=O)N[C@@H](CC(N)=O)C(=O)NCC(=O)N1CCC[C@H]1C(=O)O` returned an IC50 of 100 µM. Further, the dissociation constant Kd in assay [2] was 27 µM.

Compound `CC(C)C[C@H](NC(=O)CNC(=O)CNC(=O)[C@H](Cc1cccnc1)NC(=O)[C@H](Cc1cnc[nH]1)NC(=O)CNC(=O)[C@@H](NC(=O)[C@@H](NC(=O)[C@H](Cc1ccccc1)NC(=O)[C@H](CCCN=C(N)N)NC(=O)[C@@H](N)CCC(N)=O)C(C)(C)S)[C@@H](C)O)C(=O)N[C@@H](Cc1ccc(O)cc1)C(=O)N1CCC[C@H]1C(=O)N[C@@H](CS)C(=O)N[C@@H](CC(N)=O)C(=O)NCC(=O)N1CCC[C@H]1C(=O)O` showed a concentration for half-maximal inhibition (IC50) in assay [1] of 60 µM. In assay [2], binding was characterised by a dissociation constant (Kd) of 19 µM.

`Cc1ccccc1C[C@H](NC(=O)[C@H](Cc1cnc[nH]1)NC(=O)CNC(=O)[C@@H](NC(=O)[C@@H](NC(=O)[C@H](Cc1ccccc1)NC(=O)[C@H](CCCNC(=N)N)NC(=O)[C@@H](N)CCC(N)=O)C(C)(C)S)[C@@H](C)O)C(=O)NCC(=O)NCC(=O)N[C@@H](CC(C)C)C(=O)N[C@@H](Cc1ccc(O)cc1)C(=O)N1CCC[C@H]1C(=O)N[C@@H](CS)C(=O)N[C@@H](CC(N)=O)C(=O)NCC(=O)N1CCC[C@H]1C(=O)O`: the half-inhibitory concentration (IC50) in assay [1] was 1 µM. For the same compound, in assay [2], binding was characterised by a dissociation constant (Kd) of 0.2 µM.

For `CC(C)C[C@H](NC(=O)CNC(=O)CNC(=O)[C@H](Cc1ccccc1)NC(=O)[C@H](Cc1cnc[nH]1)NC(=O)CNC(=O)[C@@H](NC(=O)[C@@H](N)CS)[C@@H](C)O)C(=O)N[C@@H](Cc1ccc(O)cc1)C(=O)N1CCC[C@H]1C(=O)N[C@@H](CS)C(=O)O` (H-CTGHFGGLYPC-OH), the 50% inhibitory concentration (IC50) in assay [1] turned out to be 110 µM. Moreover, the dissociation constant (Kd) in assay [2] amounted to 20 µM.

`Cc1ccc(C[C@H](NC(=O)[C@H](Cc2cnc[nH]2)NC(=O)CNC(=O)[C@@H](NC(=O)[C@@H](NC(=O)[C@H](Cc2ccccc2)NC(=O)[C@H](CCCN=C(N)N)NC(=O)[C@@H](N)CCC(N)=O)C(C)(C)S)[C@@H](C)O)C(=O)NCC(=O)NCC(=O)N[C@@H](CC(C)C)C(=O)N[C@@H](Cc2ccc(O)cc2)C(=O)N2CCC[C@H]2C(=O)N[C@@H](CS)C(=O)N[C@@H](CC(N)=O)C(=O)NCC(=O)N2CCC[C@H]2C(=O)O)cc1`: binding in assay [2] was characterised by a dissociation constant (Kd) of 0.2 µM.

In assay [2], `CC(C)C[C@H](NC(=O)CNC(=O)[C@@H](C)NC(=O)[C@H](Cc1ccccc1)NC(=O)[C@H](Cc1cnc[nH]1)NC(=O)CNC(=O)[C@@H](NC(=O)[C@@H](NC(=O)[C@H](Cc1ccccc1)NC(=O)[C@H](CCCNC(=N)N)NC(=O)[C@@H](N)CCC(N)=O)C(C)(C)S)[C@@H](C)O)C(=O)N[C@@H](Cc1ccc(O)cc1)C(=O)N1CCC[C@H]1C(=O)N[C@@H](CS)C(=O)N[C@@H](CC(N)=O)C(=O)NCC(=O)N1CCC[C@H]1C(=O)O` yielded a dissociation constant Kd of 0.49 µM.

`CC(C)C[C@H](NC(=O)CNC(=O)CNC(=O)[C@H](Cc1ccccc1)NC(=O)[C@H](Cc1cnc[nH]1)NC(=O)CNC(=O)[C@H](NC(=O)[C@H](NC(=O)[C@H](Cc1ccccc1)NC(=O)[C@H](CCCN=C(N)N)NC(=O)[C@@H](N)CCC(N)=O)C(C)(C)S)[C@@H](C)O)C(=O)N[C@@H](Cc1ccc(O)cc1)C(=O)N1CCC[C@H]1C(=O)N[C@H](CS)C(=O)N[C@@H](CC(N)=O)C(=O)NCC(=O)N1CCC[C@H]1C(=O)O` had an equilibrium dissociation constant (Kd) in assay [2] of more than 250 µM.

In assay [2], `CC(C)C[C@H](NC(=O)CNC(=O)CNC(=O)[C@H](Cc1ccc([N+](=O)[O-])cc1)NC(=O)[C@H](Cc1cnc[nH]1)NC(=O)CNC(=O)[C@@H](NC(=O)[C@@H](NC(=O)[C@H](Cc1ccccc1)NC(=O)[C@H](CCCN=C(N)N)NC(=O)[C@@H](N)CCC(N)=O)C(C)(C)S)[C@@H](C)O)C(=O)N[C@@H](Cc1ccc(O)cc1)C(=O)N1CCC[C@H]1C(=O)N[C@@H](CS)C(=O)N[C@@H](CC(N)=O)C(=O)NCC(=O)N1CCC[C@H]1C(=O)O` displayed a Kd of 84 µM.
